From ChEMBL document CHEMBL4513216, “Probing the Open Global Health Chemical Diversity Library for Multistage-Active Starting Points for Next-Generation Antimalarials” (ACS Infect Dis, 2020)

Assay: Toxicity liver stage against HepG2, at 10uM
Assay type: cell-based
Set-up: test concentration 10 uM, cell line HepG2-A16-CD81EGFP
Details: human, HepG2-A16-CD81EGFP cells; read-out: INHIBITION
Summary of the method: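 Uninfected HepG2-A16-CD81EGFP cells, 3 × 10^3 per well, 1536-well, plated on prespotted compound at 10 μM final, parasite-free screening media added to match infected plates; puromycin 10 μM positive, DMSO 0.5% negative; run in parallel with 48 h PbLuc assay at 37 °C, 5% CO2; viability by CellTiter-Glo luminescence, normalized to controls.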

| SMILES | cytotoxicity at 10 µM |
| --- | --- |
| Cc1cc(CNC(=O)C2CCC(=O)N(Cc3ccccc3F)C2)on1 (stereo not given) | -5.26% |
| O=C1CO[C@H]2CN(Cc3c[nH]c4ccccc34)C[C@H]2N1 | 1.61% |
| CN(C)[C@@H]1CO[C@H](CNC(=O)c2cccs2)[C@H]1O | -1.37% |
| CCN1CCN(C(=O)c2cn(Cc3ccccc3)c3ncccc23)CC1 | -1.6% |
| CC(C)Cn1nc2ccc(S(=O)(=O)N3CCC(C)CC3)cn2c1=O | 1.67% |
| O=C(c1cc(C2CC2)on1)N1CCC(Oc2ncccc2Br)CC1 | 3.96% |
| CN(C)c1cnnc(N2CCN(C(=O)Cc3ccccc3)CC2)c1 | 5.5% |
| O=C(C1CCCO1)N1CCc2nnc(Cn3cccc3)n2CC1 (stereo not given) | 13.9% |
| COCCN1CCC2(CC1)CC(OCC1CC1)c1ccc(C)cc12 (stereo not given) | 15.5% |
| O=C(NCc1ccccc1)N1Cc2nc(COCC3CC3)oc2C1 | 8.67% |
| c1ccc(CN2CCC3(COCc4cnc(NCC5CC5)nc43)C2)cc1 (stereo not given) | 12.5% |
| CCN1CC2(CC1=O)CN(Cc1ccoc1)CCN(C(=O)C(C)C)C2 (stereo not given) | 9.14% |
| CCOc1cc(=O)n2c(c1C(=O)OCc1cccc(C)c1)CCCC2 | -15.1% |
| Nc1nc(N2CCCCCC2)ncc1C(=O)NCc1ccc(F)c(Cl)c1 | -0.585% |
| Cc1nc(N2CCCC2)nc2c1CCN(C(=O)C1CCCC1)CC2 | -0.265% |
| Cc1nn(C)c2c(N3CCN(C(=O)C4CC4)CC3)ncnc12 | 9.02% |
| Cc1nn(C)c(C)c1CN(C)C(=O)c1cc(NC(=O)C2CC2)n(C)n1 | 3.38% |
| CCOc1cc(C(=O)N2CCN(C)CC2)cc2occc12 | 7% |
| CCc1c(O)nc2nc(N3CCCC3)nn2c1C | 10% |
| CS(=O)(=O)c1snnc1C1CCN(Cc2cccc(O)c2)CC1 | -8.91% |
| Cc1ccc(C(=O)N2CC[C@H](Oc3cccnc3C)[C@@H](O)CC2)s1 | -5.58% |
| CCCC1c2cccn2CCN1C(=O)c1cc(CC)no1 (stereo not given) | -14.9% |

| SMILES | cytotoxicity at 10 µM |
| --- | --- |
| O=S1(=O)NCC2(CCN(Cc3ccncc3)CC2)Oc2ncccc21 | 5.97% |
| N#CCCn1cnc2c(Br)cc(Br)cc2c1=O | -5.35% |
| Cc1cc(C2CCCN2C(=O)COc2ccc(CC#N)cc2)no1 (stereo not given) | -38.9% |
| O=C(CSCCN1CCOCC1)N1CCCCCC1 | 10.4% |
| O=C(c1cc(C2CC2)nc2onc(-c3ccccc3)c12)N1CC(O)C1 | -50.5% |
| COc1ccc2c(c1)CCCN2C(=O)NC1CCCCNC1=O (stereo not given) | -139% |
| Cc1cc(C)c(CNC(=O)NCCCNc2ccccn2)c(=O)[nH]1 | -43% |
| CS(=O)(=O)c1cccc2c1CCCN2C(=O)Cc1cccc(F)c1 | 8.14% |
| Cn1ccc(C(=O)Nc2nnc(-c3ccccn3)[nH]2)cc1=O | 6.69% |
| O=C(NCCCN1CCOCC1)c1ccnc(OCc2ccccc2)c1 | -21.4% |
| COc1ccc(NC(=O)c2ccco2)c(N2CCN(C(C)=O)CC2)n1 | -10.2% |
| CC(O)C1CCN(Cc2nccn2CC(F)(F)F)CC1 (stereo not given) | 4.29% |
| CCC(CC)C(CNC(=O)Nc1ccc(OC)cc1)N1CCOCC1 (stereo not given) | -2.86% |
| O=C(Nc1cc(-c2ccccc2)on1)N1CCN(CCO)CC1 | 3.3% |
| CCN(CCc1nccs1)C(=O)c1sccc1C | -0.682% |
| Cc1nn(C)c(C)c1C(=O)N1CCN(c2ccncc2Cl)CC1 | -2.25% |
| Cc1cnc(CN(C)C2CCN(Cc3nc4c(F)cccc4[nH]3)C2)o1 (stereo not given) | 2.53% |
| O=C(c1ccc(O)nc1)N1CCN(C(=O)c2ccc(F)cc2F)CC1 | -1.35% |
| Cc1ccnc(NC(=O)C2CCN(CCCn3ccnc3C)CC2)c1 | -58.2% |
| O=S(=O)(Nc1ccon1)c1cc(Cl)cc2c1OCC2 | 5.81% |
| Cc1ncsc1C(=O)N1CC(C)Sc2ccccc21 (stereo not given) | -0.663% |
| CCNC(=O)NC(=O)CNC1(c2noc(C)n2)CCCCC1 | -1.3% |

| SMILES | cytotoxicity at 10 µM |
| --- | --- |
| O=C(c1cocn1)N1C[C@@H]2COC[C@]2(COc2cccnc2)C1 | -107% |
| Cn1cccc1C(=O)N1C[C@@H]2C[C@@H](c3nnc(C4CC4)o3)O[C@@H]2C1 | -112% |
| COCCNC(=O)[C@@H]1CN(c2ncccn2)C[C@H]2OCC[C@H]21 | -68.4% |
| CCCS(=O)(=O)NC1CCc2c(ccc(=O)n2CC2CC2)C1 (stereo not given) | -67.3% |
| O=C1CC2(CCN(Cc3ccoc3)C2)CN1c1cncnc1 (stereo not given) | -69.4% |
| Cc1nc(CCN(C)C(=O)CCNC(=O)c2ccccc2F)no1 | 6.35% |
| COc1cccc(N2CCC(N3CCOC(C(F)(F)F)C3)CC2)c1 (stereo not given) | -1.71% |
| Cc1cc(NCCS(C)(=O)=O)n2nc(C)cc2n1 | -14% |
| NCC1Cc2cc(-c3nccc(N4CCC(O)CC4)n3)cc(Cl)c2O1 (stereo not given) | -4.33% |
| Cc1nc(O)cc(C2CCN(C(=O)CN(C)c3ccccc3)CC2)n1 | 8.92% |
| Cc1cc(C(=O)N[C@H]2CN(CCO)C[C@@H]2C2CC2)sc1C | 1.18% |
| O=C(N[C@@H]1CCN(C(=O)c2cc[nH]c2)C[C@H]1O)c1ccccn1 | 5.89% |
| Cc1cc(C)c2nc(CNCCNS(C)(=O)=O)cc(O)c2c1 | 0.145% |
| CCc1cnc(NCC2OCCc3ccccc32)nc1 (stereo not given) | -3.6% |
| CCCN1CCN(C(=O)c2cc3ccccc3cn2)[C@H]2CS(=O)(=O)C[C@H]21 | 1.1% |
| CC(C)c1noc(-c2ccc(NCCCC3CCOC3)nc2)n1 (stereo not given) | -7.37% |
| O=c1n(CCn2cccc2)nc(C2CCNCC2)n1Cc1ccccc1 | -2.06% |
| Cc1[nH]c2ccc(C#N)cc2c1CCNc1ncnc2c1CCNCC2 | -11.2% |
| CN(Cc1cc2n(n1)CCNC2)Cc1n[nH]c2c1CCCCC2 | -6.32% |
| COC(=O)CCCn1ccnc1-c1ccc(OC)c(F)c1F | -2.8% |
| CCCc1cc(NCCn2cccn2)n2nccc2n1 | 0.988% |
| Cc1cc(C(=O)N(C)Cc2cnn(C)c2)c(NC(=O)C(C)(C)C)s1 | 0.254% |

| SMILES | cytotoxicity at 10 µM |
| --- | --- |
| Cc1nc[nH]c1CN1CCC(C2CCN(CCc3ccccc3)C2)CC1 (stereo not given) | -3.52% |
| CSc1cccc(CNC(=O)C2CC(=O)N(C3CC3)C2)c1 (stereo not given) | -12.3% |
| CN(Cc1cnc(N)nc1)C(=O)C1CCN(C(=O)C2CCCC2)CC1 | -1.42% |
| COc1ccc(C2(C(=O)NCc3c(C)ncc4c3CCNC4)CC2)cc1 | -50.7% |
| O=C(NCCCSC1CCCCC1)C1NCCc2[nH]cnc21 (stereo not given) | -0.283% |
| Cc1c(-c2n[nH]c3c2CN(CC2CCOC2)CC3)cccc1C(F)(F)F (stereo not given) | -43.2% |
| Cc1nc(-c2cccc(N3CCC(N[C@@H]4CCOC4)CC3)c2)cs1 | -8.16% |
| CN1CCN2CCN(C(=O)c3cc4ncc(CCO)cn4n3)CC2C1 (stereo not given) | 6.99% |
| CN(C)C(=O)c1ccc(C(C(=O)O)N(C)Cc2ccccc2Cl)cc1 (stereo not given) | -54.6% |
| Cc1nn(C)c2nc(NCCOCCO)sc12 | -5% |
| CCOc1ccccc1C(=O)Nn1c(C)cc(C)cc1=O | -10.9% |
| c1ccc(-c2nc(CN3CCCC3Cn3cccn3)no2)cc1 (stereo not given) | -6.69% |
| Cc1nccc(-c2cccc(NCC(=O)N3CCNC(=O)C3)c2)n1 | -0.797% |
| COc1ccc(CN(C)C(=O)NCc2c(C)cc(C)nc2OC)cc1 | -7.11% |
| CCOc1cc(C)nc(N2CCN(C(=O)c3cn[nH]c3CC)CC2)n1 | -2% |
| CCN1CCN(C(C)CNC(=O)Nc2cnn(CC)c2)CC1 (stereo not given) | -12.9% |
| Cc1ccoc1C(=O)NC1CCN(Cc2ccccc2F)CC1 | -14.1% |
| CCCc1n[nH]c(C2CN(CCS(=O)(=O)CC)CCO2)n1 (stereo not given) | -5.83% |
| CC(NC(=O)NCCCN(C)S(C)(=O)=O)c1ccc(C#N)cc1 (stereo not given) | -5.77% |
| CC(C)(C)c1nnc(CN2CCCC(c3cc(C(N)=O)[nH]n3)C2)o1 (stereo not given) | -7.89% |
| CCOC1CCCN(C(=O)c2sccc2-n2cnnn2)C1 (stereo not given) | 4.39% |
| Cc1noc(C)c1CNC(=O)N1CCN(Cc2cscn2)CC1 | -6.31% |

| SMILES | cytotoxicity at 10 µM |
| --- | --- |
| COc1ccc(C)cc1CC(=O)N1CCN(CC(C)O)CC1 (stereo not given) | -8.65% |
| COCCNc1ccc(CC2CCCNC2)cn1 (stereo not given) | 7.29% |
| COc1ccc(CNC(Cc2ccsc2)c2ccc(C)cn2)cc1OC (stereo not given) | -4.88% |
| COc1ccc(C(C)NCc2c[nH]nc2C)cc1Br (stereo not given) | -5.57% |
| O=C(c1ccoc1)N1CCC2(CCC(=O)N2Cc2ccncc2)CC1 | -1% |
| OCCN1CCOC2(CCCN(c3cccc(F)c3)C2)C1 (stereo not given) | 2.01% |
| O=C(NCc1cn2c(n1)CN(Cc1ccncc1)CC2)C1CCC1 | 6.76% |
| Fc1cnc(N2CC[C@@H](N3CCOCC3)[C@@H]2Cc2cccnc2)nc1 | 11.7% |
| Cc1cccc(CN2CCc3c(CNC(=O)CC#N)nn(C)c3C2)n1 | 4.89% |
| N#Cc1ccc(N2CCC3(CCC(=O)N3Cc3ccncc3)CC2)nc1 | -109% |
| COc1cc(N2CC[C@@H](O)[C@@H]2Cc2ccncc2)ncn1 | -84.5% |
| O=C(NCc1ccco1)[C@H]1C[C@@H]2CCN(c3cccc(F)c3)C[C@H]2O1 | 8.68% |
| Cc1nc(CN2CC[C@H]3[C@H]2CCN3c2ncccn2)cs1 | -0.603% |
| Cc1ccc(C(=O)N2C[C@H]3CCC[C@@]3(COCc3ccncc3)C2)cn1 | 6.64% |
| Cc1cccc(CN2Cc3nccn3CC(CN3CCOCC3)C2)c1 (stereo not given) | -75.2% |
| O=C1CC(NCc2cnc(N3CCCC3)nc2)CN1c1ccccc1 (stereo not given) | -4.56% |
| COCC(=O)N1CCCC2(CCN(Cc3cccc(C)n3)C2=O)C1 (stereo not given) | -0.559% |
| CN(C)CC1CN(Cc2ccc3c(c2)OCO3)Cc2nccn2C1 (stereo not given) | -0.362% |
| COCCN1CCc2c(CNC(=O)c3nccn3C)cncc2C1 | -107% |
| CCCN1C[C@@H]2CC[C@H]1CN(C(=O)c1ccc(N(C)CCO)cc1)C2 | -6.47% |
| COc1ccccc1C(=O)NC(c1ccccn1)C1CCC(CN)CC1 (stereo not given) | -12.8% |
| COC(=O)N1C[C@@H]2CC[C@H]1CN(Cc1ccncc1)C2 | -10% |
